Test system: Fibroblast
Experiment: Multiplex assay against human fibroblast
Type: toxicity, cell-based
Method in brief: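 Compound was added to live cells that had been stained at seeding with Hoechst33342, BioTracker Green Microtubule Cytoskeleton Dye, MitoTracker Red and Annexin V Alexa Fluor 680, and imaging followed on a CQ1 microscope at 37°C and 5% CO2. CellPathfinder machine-learning gating divided cells into Hoechst high-intensity objects or normal cells, normal cells into healthy, pyknosed or fragmented nuclei, and pyknosed cells into mitotic or apoptotic. Tubulin, mitochondrial-mass and membrane-permeability phenotypes are per cents of healthy-nucleus cells.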

[1] = 12 h, 1 µM, compound concentration 1 uM, replicate 1
[2] = 12 h, 1 µM, compound concentration 1 uM, replicate 2
[3] = 12 h, 10 µM, compound concentration 10 uM, replicate 1
[4] = 12 h, 10 µM, compound concentration 10 uM, replicate 2
[5] = 24 h, 1 µM, compound concentration 1 uM, replicate 1
[6] = 24 h, 1 µM, compound concentration 1 uM, replicate 2
[7] = 24 h, 10 µM, compound concentration 10 uM, replicate 1
[8] = 24 h, 10 µM, compound concentration 10 uM, replicate 2
[9] = 48 h, 1 µM, compound concentration 1 uM, replicate 1
[10] = 48 h, 1 µM, compound concentration 1 uM, replicate 2
[11] = 48 h, 10 µM, compound concentration 10 uM, replicate 1
[12] = 48 h, 10 µM, compound concentration 10 uM, replicate 2

SMILES: Cc1cc2c(cc1N1C(=O)c3cccc4c(CCCO)ccc(c34)C1=O)n(C)c(=O)n2C
- Population Apoptotic (%) [1]: 68%
- Population Fragmented Nuclei (%) [1]: 19%
- Population Healthy Nuclei (%) [1]: 49%
- Population Hoechst High Intensity Objects (%) [1]: 17%
- Population Membrane Permeable-Phenotype (%) [1]: 30%
- Population Mitochondria Different-Phenotype (%) [1]: 8%
- Population Mitotic Cells (%) [1]: 31%
- Population Normal (%) [1]: 82%
- Population Pyknosed Nuclei (%) [1]: 31%
- Population Tubulin-Different-Phenotype (%) [1]: 41%
- Total Cell Count [1]: 148
- Population Apoptotic (%) [2]: 0%
- Population Fragmented Nuclei (%) [2]: 6%
- Population Healthy Nuclei (%) [2]: 90%
- Population Hoechst High Intensity Objects (%) [2]: 8%
- Population Membrane Permeable-Phenotype (%) [2]: 1%
- Population Mitochondria Different-Phenotype (%) [2]: 22%
- Population Mitotic Cells (%) [2]: 100%
- Population Normal (%) [2]: 91%
- Population Pyknosed Nuclei (%) [2]: 3%
- Population Tubulin-Different-Phenotype (%) [2]: 24%
- Total Cell Count [2]: 104
- Population Apoptotic (%) [3]: 68%
- Population Fragmented Nuclei (%) [3]: 21%
- Population Healthy Nuclei (%) [3]: 46%
- Population Hoechst High Intensity Objects (%) [3]: 12%
- Population Membrane Permeable-Phenotype (%) [3]: 21%
- Population Mitochondria Different-Phenotype (%) [3]: 7%
- Population Mitotic Cells (%) [3]: 31%
- Population Normal (%) [3]: 87%
- Population Pyknosed Nuclei (%) [3]: 31%
- Population Tubulin-Different-Phenotype (%) [3]: 72%
- Total Cell Count [3]: 126
- Population Apoptotic (%) [4]: 37%
- Population Fragmented Nuclei (%) [4]: 20%
- Population Healthy Nuclei (%) [4]: 63%
- Population Hoechst High Intensity Objects (%) [4]: 9%
- Population Membrane Permeable-Phenotype (%) [4]: 29%
- Population Mitochondria Different-Phenotype (%) [4]: 77%
- Population Mitotic Cells (%) [4]: 62%
- Population Normal (%) [4]: 90%
- Population Pyknosed Nuclei (%) [4]: 16%
- Population Tubulin-Different-Phenotype (%) [4]: 96%
- Total Cell Count [4]: 54
- Population Apoptotic (%) [5]: 46%
- Population Fragmented Nuclei (%) [5]: 20%
- Population Healthy Nuclei (%) [5]: 55%
- Population Hoechst High Intensity Objects (%) [5]: 19%
- Population Membrane Permeable-Phenotype (%) [5]: 31%
- Population Mitochondria Different-Phenotype (%) [5]: 5%
- Population Mitotic Cells (%) [5]: 53%
- Population Normal (%) [5]: 80%
- Population Pyknosed Nuclei (%) [5]: 24%
- Population Tubulin-Different-Phenotype (%) [5]: 41%
- Total Cell Count [5]: 130
- Population Apoptotic (%) [6]: 40%
- Population Fragmented Nuclei (%) [6]: 7%
- Population Healthy Nuclei (%) [6]: 87%
- Population Hoechst High Intensity Objects (%) [6]: 3%
- Population Membrane Permeable-Phenotype (%) [6]: 0%
- Population Mitochondria Different-Phenotype (%) [6]: 27%
- Population Mitotic Cells (%) [6]: 60%
- Population Normal (%) [6]: 96%
- Population Pyknosed Nuclei (%) [6]: 5%
- Population Tubulin-Different-Phenotype (%) [6]: 17%
- Total Cell Count [6]: 96
- Population Apoptotic (%) [7]: 58%
- Population Fragmented Nuclei (%) [7]: 22%
- Population Healthy Nuclei (%) [7]: 47%
- Population Hoechst High Intensity Objects (%) [7]: 15%
- Population Membrane Permeable-Phenotype (%) [7]: 13%
- Population Mitochondria Different-Phenotype (%) [7]: 17%
- Population Mitotic Cells (%) [7]: 41%
- Population Normal (%) [7]: 84%
- Population Pyknosed Nuclei (%) [7]: 29%
- Population Tubulin-Different-Phenotype (%) [7]: 45%
- Total Cell Count [7]: 115
- Population Apoptotic (%) [8]: 80%
- Population Fragmented Nuclei (%) [8]: 18%
- Population Healthy Nuclei (%) [8]: 62%
- Population Hoechst High Intensity Objects (%) [8]: 11%
- Population Membrane Permeable-Phenotype (%) [8]: 41%
- Population Mitochondria Different-Phenotype (%) [8]: 76%
- Population Mitotic Cells (%) [8]: 20%
- Population Normal (%) [8]: 88%
- Population Pyknosed Nuclei (%) [8]: 18%
- Population Tubulin-Different-Phenotype (%) [8]: 76%
- Total Cell Count [8]: 61
- Population Apoptotic (%) [9]: 34%
- Population Fragmented Nuclei (%) [9]: 31%
- Population Healthy Nuclei (%) [9]: 45%
- Population Hoechst High Intensity Objects (%) [9]: 21%
- Population Membrane Permeable-Phenotype (%) [9]: 28%
- Population Mitochondria Different-Phenotype (%) [9]: 2%
- Population Mitotic Cells (%) [9]: 65%
- Population Normal (%) [9]: 78%
- Population Pyknosed Nuclei (%) [9]: 22%
- Population Tubulin-Different-Phenotype (%) [9]: 30%
- Total Cell Count [9]: 129
- Population Apoptotic (%) [10]: 100%
- Population Fragmented Nuclei (%) [10]: 28%
- Population Healthy Nuclei (%) [10]: 69%
- Population Hoechst High Intensity Objects (%) [10]: 9%
- Population Membrane Permeable-Phenotype (%) [10]: 21%
- Population Mitochondria Different-Phenotype (%) [10]: 1%
- Population Mitotic Cells (%) [10]: 0%
- Population Normal (%) [10]: 90%
- Population Pyknosed Nuclei (%) [10]: 2%
- Population Tubulin-Different-Phenotype (%) [10]: 35%
- Total Cell Count [10]: 118
- Population Apoptotic (%) [11]: 90%
- Population Fragmented Nuclei (%) [11]: 35%
- Population Healthy Nuclei (%) [11]: 54%
- Population Hoechst High Intensity Objects (%) [11]: 18%
- Population Membrane Permeable-Phenotype (%) [11]: 22%
- Population Mitotic Cells (%) [11]: 10%
- Population Normal (%) [11]: 81%
- Population Pyknosed Nuclei (%) [11]: 10%
- Population Tubulin-Different-Phenotype (%) [11]: 62%
- Total Cell Count [11]: 120
- Population Apoptotic (%) [12]: 66%
- Population Fragmented Nuclei (%) [12]: 26%
- Population Healthy Nuclei (%) [12]: 68%
- Population Hoechst High Intensity Objects (%) [12]: 9%
- Population Membrane Permeable-Phenotype (%) [12]: 23%
- Population Mitochondria Different-Phenotype (%) [12]: 5%
- Population Mitotic Cells (%) [12]: 33%
- Population Normal (%) [12]: 90%
- Population Pyknosed Nuclei (%) [12]: 6%
- Population Tubulin-Different-Phenotype (%) [12]: 85%
- Total Cell Count [12]: 55

From ChEMBL document CHEMBL4689842, “EUbOPEN Chemogenomics Library wave 1” (2021)
